Assay outcomes from PubChem BioAssay.
UPR CHOP act = activators of apoptotic CHOP UPR arm, primary screen, cell-based, CHO-CHOP luciferase reporter, luminescence, uHTS; UPR activation; percent of tunicamycin response over DMSO baseline; 330,000 compounds, 0.34% hits; activation, % at 10 µM; AID 449763, 2010;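 active = at 10 µM dose, activation of 40% or more, normalized to positive control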;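 note: 100% = tunicamycin at 10 µg/mL and 0% = DMSO alone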
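assay system = CHO CHOP reporter cells | amount = 500 CHO-CHOP cells per well | buffer or medium = F12 with 10% FBS | incubation = 16-18 h cell attachment, then 6 h compound exposure, 37 °C | detection = luminescence read with Steady-Glo | read-out = percent activation relative to tunicamycin control | controls = tunicamycin high control, DMSO low control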
UPR XBP1 act = activators of adaptive XBP1 UPR arm, primary screen, cell-based, CHO-XBP1 luciferase reporter, luminescence, uHTS; IRE1-XBP1 UPR activation; percent of tunicamycin response, DMSO as zero; activation, % at 20 µM; 330,000 compounds, 0.33% hits;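 active = versus positive control, 20 µM dose yields 30% or more activation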;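 note: 100% = tunicamycin at 10 µg/mL and 0% = DMSO only wells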
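Material: CHO cell line with stable XBP1 luciferase reporter; buffer or medium: F12 medium containing 10% fetal bovine serum; compound: single point, 20 µM final compound, 1% DMSO; incubation: 6 h treatment, 37 °C; measured by: glow luminescence from Steady-Glo reagent; evaluation: activation, % of tunicamycin; control set: tunicamycin high, DMSO low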
Bfl-1 A1 inh = caspase 3/7 activation in MEF A1-2A-BIM cells, primary screen, A1 inhibitor project, cell-based, luminescence, HTS; Caspase-Glo 3/7 luminescence, 3 h; percent of clofoctol response, vehicle zero; caspase activation, % (test concentration not listed); 330,000 compounds, 0.066% hits;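 active = over half of replicate activation scores above 10%, or exactly half above 10 with the replicate mean above 10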
CHOP inh = inhibitors of CHOP promoter induction, primary screen, cell-based, unfolded protein response, luciferase reporter | CHO-K1 CHOP-promoter luciferase, tunicamycin-induced, 15-18 h | inhibition, % at 10 µM | 220,000 compounds, 3.8% hits | AID 2732, 2010;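 active = compounds that reduced the stress-induced luciferase reporter signal by more than about 70% of percent inhibition, limit read from the data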;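 note: 0% = tunicamycin plus vehicle and 100% = wells without tunicamycin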
UPR XBP1 confirm = IRE1-XBP1 UPR arm activators, confirmation, cell-based, CHO-XBP1 luciferase reporter, luminescence, single concentration | activation, % at 20 µM | shares compounds with UPR XBP1 act | 1,000 compounds, 63% hits | AID 485299, 2010;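 active = reporter signal at least 30% of the positive control's activation in two or more of four replicate wells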;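 note: plate controls were DMSO negative control for no effect and tunicamycin 10 µg/mL positive control for full effect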
Numbers without * were called inactive; . = not tested or not shown. The entries come from a sample that favours hits as a whole.

SMILES | UPR CHOP act | UPR XBP1 act | Bfl-1 A1 inh | CHOP inh | UPR XBP1 confirm
CCOC(=O)C1=C(C)N=c2s/c(=C\c3ccc(OCC(=O)O)cc3)c(=O)n2C1c1ccccc1 (configuration not stated) | -1 | -6 | 1 | . | .
CC1(C)CC(=O)C(C=Nc2ccc3cn[nH]c3c2)=C(O)C1 | 15 | 30* | 0 | 47 | 10
CCC1CCc2c(sc3nc(SCC(=O)NCc4ccco4)n(-c4ccccc4)c(=O)c23)C1 (configuration not stated) | 3 | 43* | -1 | 29 | 70*
CCOC(=O)C1=C(C)N=C2SC(C(=O)OC)=CC(=O)N2C1c1ccc(F)cc1 (configuration not stated) | 9 | 132* | 0 | 12 | 103*
Cc1cccc(CSCCNC(=S)Nc2ccccc2)c1 | 3 | -3 | -1 | -6 | .
CNC(=O)c1ccc(-n2nc(C)cc2-c2ccccc2)cc1 | 2 | 44* | 1 | -3 | 0
CCCCn1c(N)c(N(CCC(C)C)C(=O)c2cc(CC)c(C)s2)c(=O)[nH]c1=O | 0 | 0 | 0 | . | .
CCOC(=O)c1sc(-c2ccccc2)cc1NC(=O)Nc1ccc([N+](=O)[O-])cc1 | 16 | 199* | 0 | 91* | 163*
COC(=O)c1sccc1NC(=O)c1cc(-c2cccc(C)c2)nc2ccccc12 | -1 | 64* | -1 | 28 | 80*
CC1CCC(C(C)C)C(OC(=O)COC(=O)c2cccn2C)C1 (configuration not stated) | -1 | -3 | 1 | 5 | .
Cc1sc(NC(=O)c2cc(-c3ccccc3)nc3ccccc23)c(C(N)=O)c1C | 7 | 2 | -1 | 21 | .
COC(=O)C1=C(C)N(Cc2ccccc2)C(=NCc2ccccc2)N[C@H]1c1cccc(C(F)(F)F)c1 | 8 | 30* | 0 | . | 18
CC(C)=CCc1c2c(c3occ(-c4ccc(O)cc4)c(=O)c3c1O)C=CC(C)(C)O2 | 5 | 56* | 0 | 76* | 50*
Nc1nc(Nc2ccc(Cl)cc2)nc2ccccc12 | 24 | 33* | 0 | 64 | 25
Cc1cc(NC(=O)c2cc(-c3ccncc3)nc3ccccc23)ccc1Br | 2 | 66* | 0 | . | 44*
CCc1cccc(C)c1NC(=S)N(CCN(C)C)Cc1cccs1 | -2 | 2 | 1 | 19 | .
Cc1ccc(Cn2c(C(C)Nc3nc(-c4ccc(F)cc4)cs3)nc3cc(Cl)c(Cl)cc32)cc1 (configuration not stated) | 2 | 35* | 1 | . | 30*
CCOC(=O)c1nnn2c1nc(Nc1cccc(C(F)(F)F)c1)c1ccccc12 | 30 | 70* | 0 | 13 | 41*
CCN(CC)CCC(c1ccc(N(C)C)cc1)c1c(OC)cc(OC)c2c(-c3ccccc3)cc(=O)oc12 (configuration not stated) | 0 | 4 | 0 | 24 | .
O=C(Nc1ccc(O)cc1)c1cc2n(n1)C(C(F)(F)F)CC(c1ccco1)N2 (configuration not stated) | -1 | 4 | 0 | 7 | .
CCCCCCCCCCOC(=O)Cn1c(COc2ccccc2)[n+](C)c2ccccc21 | 10 | 72* | -1 | . | 26
Cc1c(O)ccc(/C=N/Nc2nc(-c3cccnc3)nc3ccccc23)c1O | 9 | 36* | 0 | 24 | 28
O=C(CSc1cccc2cccnc12)N/N=C/c1ccc(O)cc1 | -2 | 1 | 2 | 21 | .
COc1cc(OC)cc(-c2cc3nc(C)c(CCC(=O)NC(C)CCc4ccco4)c(C)n3n2)c1 (configuration not stated) | -2 | -2 | 1 | . | .
O=[N+]([O-])c1ccccc1S(=O)(=O)NC1CCCCCCC1 | 4 | -4 | 0 | . | .
SMILES | UPR CHOP act | UPR XBP1 act | Bfl-1 A1 inh | CHOP inh | UPR XBP1 confirm
Cc1cc(C(=O)OC(C)C(=O)Nc2nc(-c3ccccc3)cs2)c(C)o1 (configuration not stated) | 0 | -2 | 0 | 45 | .
CC1(C)CC(=O)C/C(=N/NC(=O)c2ccc(-c3ccccc3)cc2)C1 | -1 | -2 | 1 | 24 | .
CCc1cc2c(N=Nc3c(O)[nH]c4ccccc34)ncnc2s1 | 16 | 35* | 1 | 52 | 4
COc1ccc(C(=O)O/N=C/c2c(C(F)(F)F)nn(C)c2SCc2ccccc2Cl)cc1 | 15 | 62* | -1 | 8 | 83*
Cc1cccc(CN2CCNC2=O)c1 | 2 | 2 | 1 | -1 | .
Cc1ccc(Cn2cnc3sc4c(c3c2=O)CCC4)c(C)c1 | 2 | 31* | -1 | 77* | 6
Cc1ccc(C(=O)NNC(=O)CSc2nc(N)cc(N)n2)cc1 | 0 | -1 | 0 | 9 | .
Cc1cccc(C(=O)NCC(=O)NC(C)CCc2ccccc2)c1 (configuration not stated) | 1 | -4 | 1 | . | .
CCOC(=O)c1cnc(Nc2nc3ccccc3o2)nc1CSc1ncccn1 | -1 | 2 | 0 | . | .
O=c1oc(-c2ccccc2NS(=O)(=O)c2ccc(F)cc2)nc2ccccc12 | 1 | -1 | -1 | 9 | .
CCOc1ccc(C(=O)Nc2cc(-c3nc4ccccc4[nH]3)ccc2Cl)cc1[N+](=O)[O-] | 1 | 35* | -2 | 79* | 535*
O=C(COc1ccc([N+](=O)[O-])cc1Cl)NCCc1ccccc1 | 2 | 0 | 1 | 27 | .
Cc1ncc(CN2CCN(Cc3ccc(F)cc3)C(CCO)C2)s1 (configuration not stated) | -2 | 0 | 1 | 27 | .
O=C(COc1cccc(Oc2ccccc2)c1)Nc1ccc(SC(F)F)cc1 | 1 | -3 | 2 | 66 | .
O=c1cc(CN2CCN(c3ccccc3)CC2)c2cc(O)c(-c3ccccc3)cc2o1 | 16 | 60* | 3 | -22 | 113*
c1ccc(-c2nnc(CN3CCC4(CC3)OCCO4)o2)cc1 | 3 | 0 | 1 | 6 | .
COc1cc(-c2ccc3oc(-c4ccsc4)cc3c2)cc(OC)c1OC | 6 | 61* | 0 | . | 32*
Cc1ccc(NC(=S)NC(=O)c2ccc(-c3ccc(Cl)cc3)o2)c(O)c1 | 1 | -2 | 0 | 12 | .
CCN(C(=O)c1coc(=O)c(Br)c1)c1ccc2c(c1)OCO2 | 7 | 2 | 1 | -36 | .
N#CCCn1cc(/C=N/O)c(-c2ccc(Cl)cc2)n1 | -2 | 109* | -1 | 20 | -2
CC[C@@H](C)[C@@H]1CN([C@@H](CN2CCC[C@H]2CN2C(N)=NC[C@@H]2Cc2ccccc2)C(C)C)C(=N)N1CCCC1CCCC1 | 1 | -1 | 0 | . | .
COc1ccc(CCn2c(=S)[nH]c3cc(C(=O)NCc4ccco4)ccc3c2=O)cc1OC | 5 | 62* | 1 | 96* | 66*
O=S(=O)(c1ccc(OC(F)(F)F)cc1)N1CCC(O)(c2cccc(C(F)(F)F)c2)CC1 | -1 | 1 | -1 | . | .
